In ChEMBL document CHEMBL5058577, “EUbOPEN Chemogenomics Library 2 (Multiplex)” (2022):

Test system: HEK-293T
Assay: Multiplex assay against HEK293T
Assay type: toxicity, cell-based
Conditions: human
Procedure, shortened: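 Hoechst33342, BioTracker Green Microtubule Cytoskeleton Dye, MitoTracker Red and Annexin V Alexa Fluor 680 were added to live cells at seeding, and imaging on a CQ1 microscope at 37°C and 5% CO2 followed compound addition. Gating by CellPathfinder machine learning separated cells into Hoechst high-intensity objects or normal cells, then normal cells into healthy, pyknosed or fragmented nuclei, then pyknosed cells into mitotic or apoptotic. Per cents of healthy-nucleus cells are reported for the tubulin, mitochondrial-mass and membrane-permeability phenotypes.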

[1] = 12 h, 1 µM, compound concentration 1 uM, replicate 1
[2] = 12 h, 1 µM, compound concentration 1 uM, replicate 2
[3] = 12 h, 10 µM, compound concentration 10 uM, replicate 1
[4] = 12 h, 10 µM, compound concentration 10 uM, replicate 2
[5] = 24 h, 1 µM, compound concentration 1 uM, replicate 1
[6] = 24 h, 1 µM, compound concentration 1 uM, replicate 2
[7] = 24 h, 10 µM, compound concentration 10 uM, replicate 1
[8] = 24 h, 10 µM, compound concentration 10 uM, replicate 2
[9] = 48 h, 1 µM, compound concentration 1 uM, replicate 1
[10] = 48 h, 1 µM, compound concentration 1 uM, replicate 2
[11] = 48 h, 10 µM, compound concentration 10 uM, replicate 1
[12] = 48 h, 10 µM, compound concentration 10 uM, replicate 2

O=C(NCCN1CCC(n2c(=O)[nH]c3cc(Cl)ccc32)CC1)c1ccc(F)cc1 [HALOPEMIDE]
Population Apoptotic (%) [1]: 46%
Population Fragmented Nuclei (%) [1]: 5%
Population Healthy Nuclei (%) [1]: 81%
Population Hoechst High Intensity Objects (%) [1]: 7%
Population Membrane Permeable-Phenotype (%) [1]: 0%
Population Mitochondria Different-Phenotype (%) [1]: 54%
Population Mitotic Cells (%) [1]: 53%
Population Normal (%) [1]: 92%
Population Pyknosed Nuclei (%) [1]: 13%
Population Tubulin-Different-Phenotype (%) [1]: 42%
Total Cell Count [1]: 334
Population Apoptotic (%) [2]: 43%
Population Healthy Nuclei (%) [2]: 79%
Population Hoechst High Intensity Objects (%) [2]: 10%
Population Mitochondria Different-Phenotype (%) [2]: 62%
Population Mitotic Cells (%) [2]: 56%
Population Normal (%) [2]: 89%
Population Pyknosed Nuclei (%) [2]: 15%
Population Tubulin-Different-Phenotype (%) [2]: 29%
Total Cell Count [2]: 373
Population Apoptotic (%) [3]: 39%
Population Fragmented Nuclei (%) [3]: 5%
Population Healthy Nuclei (%) [3]: 74%
Population Hoechst High Intensity Objects (%) [3]: 14%
Population Membrane Permeable-Phenotype (%) [3]: 0%
Population Mitochondria Different-Phenotype (%) [3]: 76%
Population Mitotic Cells (%) [3]: 60%
Population Normal (%) [3]: 85%
Population Pyknosed Nuclei (%) [3]: 20%
Population Tubulin-Different-Phenotype (%) [3]: 68%
Total Cell Count [3]: 460
Population Apoptotic (%) [4]: 65%
Population Fragmented Nuclei (%) [4]: 6%
Population Healthy Nuclei (%) [4]: 72%
Population Hoechst High Intensity Objects (%) [4]: 13%
Population Membrane Permeable-Phenotype (%) [4]: 1%
Population Mitochondria Different-Phenotype (%) [4]: 84%
Population Mitotic Cells (%) [4]: 34%
Population Normal (%) [4]: 86%
Population Pyknosed Nuclei (%) [4]: 21%
Population Tubulin-Different-Phenotype (%) [4]: 59%
Total Cell Count [4]: 319
Population Apoptotic (%) [5]: 40%
Population Fragmented Nuclei (%) [5]: 7%
Population Healthy Nuclei (%) [5]: 79%
Population Hoechst High Intensity Objects (%) [5]: 3%
Population Membrane Permeable-Phenotype (%) [5]: 1%
Population Mitochondria Different-Phenotype (%) [5]: 35%
Population Mitotic Cells (%) [5]: 59%
Population Normal (%) [5]: 96%
Population Pyknosed Nuclei (%) [5]: 12%
Population Tubulin-Different-Phenotype (%) [5]: 24%
Total Cell Count [5]: 471
Population Fragmented Nuclei (%) [6]: 9%
Population Hoechst High Intensity Objects (%) [6]: 6%
Population Membrane Permeable-Phenotype (%) [6]: 0%
Population Mitochondria Different-Phenotype (%) [6]: 37%
Population Normal (%) [6]: 93%
Population Pyknosed Nuclei (%) [6]: 11%
Population Tubulin-Different-Phenotype (%) [6]: 21%
Total Cell Count [6]: 508
Population Apoptotic (%) [7]: 27%
Population Fragmented Nuclei (%) [7]: 8%
Population Healthy Nuclei (%) [7]: 72%
Population Hoechst High Intensity Objects (%) [7]: 8%
Population Membrane Permeable-Phenotype (%) [7]: 1%
Population Mitochondria Different-Phenotype (%) [7]: 63%
Population Mitotic Cells (%) [7]: 72%
Population Normal (%) [7]: 91%
Population Pyknosed Nuclei (%) [7]: 19%
Population Tubulin-Different-Phenotype (%) [7]: 64%
Total Cell Count [7]: 580
Population Apoptotic (%) [8]: 64%
Population Fragmented Nuclei (%) [8]: 9%
Population Healthy Nuclei (%) [8]: 70%
Population Membrane Permeable-Phenotype (%) [8]: 0%
Population Mitochondria Different-Phenotype (%) [8]: 78%
Population Mitotic Cells (%) [8]: 35%
Population Pyknosed Nuclei (%) [8]: 20%
Population Tubulin-Different-Phenotype (%) [8]: 62%
Total Cell Count [8]: 361
Population Apoptotic (%) [9]: 30%
Population Fragmented Nuclei (%) [9]: 13%
Population Healthy Nuclei (%) [9]: 79%
Population Hoechst High Intensity Objects (%) [9]: 1%
Population Membrane Permeable-Phenotype (%) [9]: 1%
Population Mitochondria Different-Phenotype (%) [9]: 21%
Population Mitotic Cells (%) [9]: 69%
Population Normal (%) [9]: 98%
Population Pyknosed Nuclei (%) [9]: 6%
Population Tubulin-Different-Phenotype (%) [9]: 16%
Total Cell Count [9]: 841
Population Apoptotic (%) [10]: 28%
Population Hoechst High Intensity Objects (%) [10]: 3%
Population Membrane Permeable-Phenotype (%) [10]: 0%
Population Mitotic Cells (%) [10]: 71%
Population Normal (%) [10]: 96%
Population Pyknosed Nuclei (%) [10]: 7%
Population Tubulin-Different-Phenotype (%) [10]: 10%
Total Cell Count [10]: 675
Population Apoptotic (%) [11]: 37%
Population Fragmented Nuclei (%) [11]: 14%
Population Healthy Nuclei (%) [11]: 72%
Population Hoechst High Intensity Objects (%) [11]: 8%
Population Membrane Permeable-Phenotype (%) [11]: 1%
Population Mitochondria Different-Phenotype (%) [11]: 57%
Population Mitotic Cells (%) [11]: 62%
Population Normal (%) [11]: 91%
Population Pyknosed Nuclei (%) [11]: 12%
Population Tubulin-Different-Phenotype (%) [11]: 55%
Total Cell Count [11]: 706
Population Apoptotic (%) [12]: 60%
Population Healthy Nuclei (%) [12]: 74%
Population Hoechst High Intensity Objects (%) [12]: 6%
Population Mitochondria Different-Phenotype (%) [12]: 64%
Population Mitotic Cells (%) [12]: 40%
Population Normal (%) [12]: 93%
Population Pyknosed Nuclei (%) [12]: 11%
Total Cell Count [12]: 531
